Experimental data published in ChEMBL document CHEMBL3351676, “Polyyne hybrid compounds from Notopterygium incisum with peroxisome proliferator-activated receptor gamma agonistic effects” (J Nat Prod, 2014).
The source made the active and inactive calls. The calls are words filed in the database; no cut-off is given here.

Assays:
[1] = molecular target: T1, Peroxisome proliferator-activated receptor gamma (Homo sapiens) (UniProt P37231); experiment: Agonist activity at human PPARgamma expressed in HEK293 cells assessed as induction of receptor activation at 10 uM incubated for 18 hrs by luciferase reporter gene assay relative to untreated control; assay type: cell-based
T1 sequence (whole entry): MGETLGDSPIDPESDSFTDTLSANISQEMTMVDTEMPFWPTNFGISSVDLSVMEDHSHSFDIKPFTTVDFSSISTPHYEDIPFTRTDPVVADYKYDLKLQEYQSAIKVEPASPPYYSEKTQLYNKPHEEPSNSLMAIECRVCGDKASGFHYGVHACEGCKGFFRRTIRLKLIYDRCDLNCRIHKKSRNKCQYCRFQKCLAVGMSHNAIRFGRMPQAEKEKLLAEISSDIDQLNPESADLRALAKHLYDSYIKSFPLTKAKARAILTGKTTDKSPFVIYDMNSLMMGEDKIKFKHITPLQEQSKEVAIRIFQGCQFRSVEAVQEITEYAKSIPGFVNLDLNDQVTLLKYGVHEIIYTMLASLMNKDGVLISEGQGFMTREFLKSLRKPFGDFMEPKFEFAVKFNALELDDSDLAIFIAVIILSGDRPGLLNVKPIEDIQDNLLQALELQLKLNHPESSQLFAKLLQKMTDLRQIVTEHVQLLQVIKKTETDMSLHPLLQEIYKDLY
Outline: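 HEK-293 cells in DMEM with 10% FBS, transfected by calcium phosphate with human PPARγ1 plasmid, tk-PPREx3-luc reporter and pEGFP-N1. After 6 h, replated in phenol-red-free DMEM with charcoal-stripped FBS. Treated 18 h; DMSO ≤0.1% as solvent control. Firefly luciferase luminescence normalized to EGFP fluorescence per well.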

RAW264.7 = experiment: Inhibition of LPS and IFNgamma-induced nitric oxide production in mouse RAW264.7 cells incubated for 16 hrs by Griess assay; assay type: functional, cell-based
Outline: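 RAW 264.7 macrophages stimulated with LPS plus IFN-γ to induce iNOS. Compounds dissolved in DMSO and diluted in PBS. Nitrite in supernatants measured by Griess assay against a sodium nitrite standard curve after 16 h. Activity expressed relative to LPS/IFN-γ/0.1% DMSO control; L-NMMA as positive control. Eight concentrations, at least three independent experiments, each in duplicate.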

Row | SMILES | Activity [1] | inhibition (RAW264.7)
1 | C=C[C@@H](O)C#Cc1c2c(cc3cc(OC)c(O)cc13)CO[C@H]2/C=C\CCCCCCC | inactive | inactive
2 | C=C[C@H](C#CC#C[C@@H](O)/C=C\CCCCCCC)O[C@]1(C)CCC[C@]2(C)CC[C@@H](C(C)(C)O)C[C@H]21 | – | inactive
3 | C=C[C@@H](O)C#CC#C[C@H](/C=C\CCCCCCC)O[C@]1(C)CC[C@@H](O)[C@]2(C)CC[C@H](C(C)C)[C@H](O)[C@H]21 | inactive | inactive
4 | C=C[C@H](C#CC#C[C@@H](O)/C=C\CCCCCCC)O[C@]1(C)CC[C@@H](O)[C@]2(C)CC[C@@H](C(C)C)[C@@H](O)[C@H]21 | – | inactive
5 | C=C[C@@H](O)C#CC#C[C@H](/C=C\CCCCCCC)O[C@]1(C)CCC[C@]2(C)CC[C@@H](C(C)(C)O)C[C@H]21 | – | inactive
6 | C=C[C@@H](O)C#CC#C[C@H](/C=C\CCCCCCC)O[C@]1(C)CC[C@@H](O)[C@]2(C)CC[C@@H](C(C)C)[C@@H](O)[C@H]21 | inactive | inactive
7 | C=C[C@@H](O)C#CC#C[C@H](/C=C\CCCCCCC)O[C@]1(C)CC[C@@H](C(C)C)[C@@H](O)[C@@H]2[C@@](C)(O)CC[C@]21O | inactive | inactive
8 | C=C[C@H]1OCc2cc3cc(OC)c(O)cc3c(C#C[C@@H](O)/C=C\CCCCCCC)c21 | – | inactive
9 | C=C[C@H](C#CC#C[C@@H](O)/C=C\CCCCCCC)O[C@]1(C)CC[C@@H](C(C)C)[C@@H](O)[C@@H]2[C@@](C)(O)CC[C@]21O | inactive | inactive
10 | C=C[C@H](C#CC#C[C@@H](O)/C=C\CCCCCCC)O[C@]1(C)CC[C@@H](O)[C@]2(C)CC[C@H](C(C)C)[C@H](O)[C@H]21 | inactive | inactive
